Test results: ChEMBL document CHEMBL1122206, “Use of adenine nucleotide derivatives to assess the potential of exo-active-site-directed reagents as species- or isozyme-specific enzyme inactivators. 5. Interactions of adenosine 5'-triphosphate derivatives with rat pyruvate kinases, Escherichia coli thymidine kinase, and yeast and rat …” (1982)
“And” between values parts separate entries of the source, which are not always exact repeats. Equal values may be shown once.

Key:
[1] = Substrate concentration for half maximal velocity was reported for rat hexokinase II
Summary of the method: (§1)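 Coupled glucose-6-phosphate dehydrogenase/NADP assay: A340 rate at 22 °C in 0.05 M Tris-HCl pH 7.6 with 6.6 mM MgCl2, 10 mM α-D-glucose and 0.93 mM NADP, nucleotide varied. KM was taken from linear double-reciprocal plots. Rat HK I and III came from electrofocused, dialysed liver extract, HK II from dialysed muscle extract, and yeast HK was isoelectric-focused.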

[2] = Compound was tested for substrate constants with yeast hexokinase. Maximal velocity Vmax was reported
Summary of the method: (§2)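 Hexokinase KM and Vmax taken from linear double-reciprocal plots of initial velocity vs. nucleotide level. Assays at 22 °C, coupled to glucose-6-phosphate dehydrogenase (A340), in 0.05 M Tris-HCl pH 7.6 with 6.6 mM MgCl2, 10 mM glucose and 0.93 mM NADP. Yeast HK was isoelectric-focused. Rat HK I and III came from liver, HK II from muscle (male Sprague-Dawley).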

[3] = Compound was tested for substrate constants with rat hexokinase. Maximal velocity Vmax was reported; summary of the method: as §2
[4] = Substrate concentration for half maximal velocity was reported for rat hexokinase III; summary of the method: as §1
[5] = Substrate concentration for half maximal velocity was reported for yeast hexokinase; summary of the method: as §1
[6] = Substrate concentration for half maximal velocity was reported for rat hexokinase I; summary of the method: as §1
[7] = target: Thymidine kinase (Escherichia coli) (UniProt P23331); experiment: Compound was tested for the initial inhibition of thymidine kinase by 1.4 mM compound in the presence of 5.7 mM ATP in Escherichia coli
[8] = target: T1, Hexokinase-3 (Rattus norvegicus) (UniProt P27926); experiment: Substrate activity for rat hexokinase III as 1:1 Mg complex at 5.0 mM
T1 sequence (whole entry): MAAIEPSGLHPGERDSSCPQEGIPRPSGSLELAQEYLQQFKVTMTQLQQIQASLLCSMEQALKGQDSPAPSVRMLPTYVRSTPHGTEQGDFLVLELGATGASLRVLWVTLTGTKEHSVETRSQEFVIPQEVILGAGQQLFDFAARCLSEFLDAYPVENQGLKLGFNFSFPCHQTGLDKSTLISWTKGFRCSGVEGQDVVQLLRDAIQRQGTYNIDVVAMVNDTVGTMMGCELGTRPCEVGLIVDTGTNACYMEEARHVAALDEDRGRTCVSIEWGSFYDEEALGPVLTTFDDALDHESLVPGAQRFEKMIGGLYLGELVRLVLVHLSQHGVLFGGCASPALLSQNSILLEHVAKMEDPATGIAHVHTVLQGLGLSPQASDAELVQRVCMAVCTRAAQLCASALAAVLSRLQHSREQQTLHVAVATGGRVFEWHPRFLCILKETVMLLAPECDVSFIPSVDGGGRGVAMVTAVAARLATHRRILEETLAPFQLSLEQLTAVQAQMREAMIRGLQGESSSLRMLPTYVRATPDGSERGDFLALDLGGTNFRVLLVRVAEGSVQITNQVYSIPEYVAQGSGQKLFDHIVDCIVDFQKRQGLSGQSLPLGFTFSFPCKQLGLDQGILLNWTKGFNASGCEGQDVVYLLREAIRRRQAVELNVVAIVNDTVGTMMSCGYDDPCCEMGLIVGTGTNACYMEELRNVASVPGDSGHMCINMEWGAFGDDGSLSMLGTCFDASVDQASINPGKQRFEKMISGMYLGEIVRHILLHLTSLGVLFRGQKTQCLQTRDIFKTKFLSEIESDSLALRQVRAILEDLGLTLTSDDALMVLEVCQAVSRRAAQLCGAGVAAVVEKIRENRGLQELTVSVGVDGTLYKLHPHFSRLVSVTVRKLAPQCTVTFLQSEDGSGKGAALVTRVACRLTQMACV
Summary of the method: (§3)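 Hexokinase activity read at 22 °C as A340 change, coupled to glucose-6-phosphate dehydrogenase, in 0.05 M Tris-HCl pH 7.6 with 6.6 mM MgCl2, 10 mM α-D-glucose and 0.93 mM NADP. Donor was 5.0 mM MgATP derivative (1:1 Mg complex) in place of ATP. Yeast HK was isoelectric-focused. Rat HK I and III came from electrofocused liver extract, HK II from dialysed muscle extract.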

[9] = species: Rattus norvegicus; experiment: Compound was tested for the affinity to Rat pyruvate kinase relative to the normal substrate. Affinity is expressed as KM (ATP or ADP)/ Ki of inhibitor.; assay type: functional
[10] = target: T1, Hexokinase-3 (Rattus norvegicus); experiment: Time dependent inhibition of Hexokinase type III activity after 6 h, at 22 degrees celsius, at 5 mM
[11] = test system: Saccharomyces cerevisiae; experiment: Time dependent inhibition of hexokinase activity after 6 hr, at 22 degrees celsius, with 5 mM ATP derivative in yeast.
[12] = target: T2, Hexokinase-1 (Rattus norvegicus) (UniProt P05708); experiment: Substrate activity for rat hexokinase I as 1:1 Mg complex at 5.0 mM; summary of the method: as §3
T2 sequence (whole entry): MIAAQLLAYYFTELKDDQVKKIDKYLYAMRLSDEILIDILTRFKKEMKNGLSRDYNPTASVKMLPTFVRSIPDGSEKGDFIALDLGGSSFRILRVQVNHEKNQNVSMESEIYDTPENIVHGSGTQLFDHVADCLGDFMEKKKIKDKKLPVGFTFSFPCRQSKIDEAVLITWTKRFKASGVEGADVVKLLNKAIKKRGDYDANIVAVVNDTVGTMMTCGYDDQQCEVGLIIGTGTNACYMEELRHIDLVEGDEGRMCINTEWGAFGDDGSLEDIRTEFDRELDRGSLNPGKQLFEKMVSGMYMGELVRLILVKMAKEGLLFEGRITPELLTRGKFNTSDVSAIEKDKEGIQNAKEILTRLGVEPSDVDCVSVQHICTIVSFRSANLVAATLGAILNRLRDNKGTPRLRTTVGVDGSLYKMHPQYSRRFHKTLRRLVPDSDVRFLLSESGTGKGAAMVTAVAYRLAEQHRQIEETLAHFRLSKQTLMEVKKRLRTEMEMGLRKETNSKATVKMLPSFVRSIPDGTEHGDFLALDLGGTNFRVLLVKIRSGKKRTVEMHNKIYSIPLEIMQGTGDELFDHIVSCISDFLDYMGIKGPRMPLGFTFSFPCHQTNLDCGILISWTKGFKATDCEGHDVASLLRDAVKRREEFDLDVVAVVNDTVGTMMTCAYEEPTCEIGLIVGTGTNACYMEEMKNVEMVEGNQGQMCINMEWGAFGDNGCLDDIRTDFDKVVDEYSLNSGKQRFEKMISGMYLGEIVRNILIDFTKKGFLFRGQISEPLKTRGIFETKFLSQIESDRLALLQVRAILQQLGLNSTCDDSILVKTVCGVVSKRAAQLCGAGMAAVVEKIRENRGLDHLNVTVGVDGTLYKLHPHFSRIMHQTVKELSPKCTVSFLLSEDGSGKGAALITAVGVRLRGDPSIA

[13] = target: T3, Hexokinase-2 (Rattus norvegicus) (UniProt P27881); experiment: Time dependent inhibition of hexokinase 2 activity after 6 h, at 5 mM compound
T3 sequence (whole entry): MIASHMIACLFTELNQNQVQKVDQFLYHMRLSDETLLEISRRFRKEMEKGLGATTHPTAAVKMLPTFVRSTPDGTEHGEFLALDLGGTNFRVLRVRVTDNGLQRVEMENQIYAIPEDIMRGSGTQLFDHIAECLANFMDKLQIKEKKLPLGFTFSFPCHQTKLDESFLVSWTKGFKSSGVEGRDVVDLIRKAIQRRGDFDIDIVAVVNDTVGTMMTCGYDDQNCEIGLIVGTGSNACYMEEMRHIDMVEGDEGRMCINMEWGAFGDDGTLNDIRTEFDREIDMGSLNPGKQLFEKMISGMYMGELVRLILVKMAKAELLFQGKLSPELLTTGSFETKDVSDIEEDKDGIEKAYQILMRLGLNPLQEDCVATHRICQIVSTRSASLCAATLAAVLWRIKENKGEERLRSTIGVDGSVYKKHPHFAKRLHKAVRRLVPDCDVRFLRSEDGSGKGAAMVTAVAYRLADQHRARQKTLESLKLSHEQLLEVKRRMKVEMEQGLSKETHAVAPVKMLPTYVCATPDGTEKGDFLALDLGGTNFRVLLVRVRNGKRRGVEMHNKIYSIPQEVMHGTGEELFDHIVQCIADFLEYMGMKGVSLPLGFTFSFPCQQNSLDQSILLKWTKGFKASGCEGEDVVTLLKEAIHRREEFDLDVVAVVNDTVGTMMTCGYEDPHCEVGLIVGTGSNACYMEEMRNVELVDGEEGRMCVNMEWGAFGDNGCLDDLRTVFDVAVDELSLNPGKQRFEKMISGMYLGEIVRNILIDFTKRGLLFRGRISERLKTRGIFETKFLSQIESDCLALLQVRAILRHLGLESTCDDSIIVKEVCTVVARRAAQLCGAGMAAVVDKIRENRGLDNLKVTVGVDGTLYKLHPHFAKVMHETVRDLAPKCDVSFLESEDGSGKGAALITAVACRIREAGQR

[14] = target: T2, Hexokinase-1 (Rattus norvegicus); experiment: Time dependent inhibition of Hexokinase type I activity after 6 h, at 22 degrees celsius, at 5 mM compound
[15] = target: T3, Hexokinase-2 (Rattus norvegicus); experiment: Substrate activity against Rat hexokinase II as 1:1 Mg complex at 5.0 mM; summary of the method: as §3
[16] = (§4) Extent of inactivation caused by the compound was reported.; assay type: functional
[17] = test system: Saccharomyces cerevisiae; experiment: Substrate activity against yeast hexokinase as 1:1 Mg complexes at 5.0 mM; summary of the method: as §3
[18] = target: Thymidine kinase (Escherichia coli) (UniProt P23331); experiment: Compound was tested for the lose of thymidine kinase activity after 6 hr, at 0 degrees celsius, with 10 mM ATP derivative. values were expressed in percent
[19] = Compound was tested for the affinity relative to the normal substrate. Affinity is expressed as KM (ATP or ADP)/ Ki of inhibitor.
[20] = as §4
[21] = Tested for the velocity of 2.8 mM compound relative to that of 2.8 mM MgATP in the assay
Summary of the method: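 E. coli TK substrate test. 0.5 h after adding inhibitor, the mixture was diluted to 2.8 mM derivative in thymidine assay medium without ATP and with 1.42 mM MnCl2. Incubated 15 min at 37 °C, in the linear range. [14C]TMP formed was compared with that from 2.8 mM ATP under the same conditions.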

Sequence of Thymidine kinase (Escherichia coli) (P23331 whole entry, looked up): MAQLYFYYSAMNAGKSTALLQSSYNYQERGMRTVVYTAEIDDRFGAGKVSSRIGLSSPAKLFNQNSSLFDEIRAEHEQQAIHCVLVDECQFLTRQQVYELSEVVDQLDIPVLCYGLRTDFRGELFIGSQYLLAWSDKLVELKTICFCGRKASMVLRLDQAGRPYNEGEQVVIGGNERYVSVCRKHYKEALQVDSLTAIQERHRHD

## CN(CCCN(C)C(=O)CCCCNc1ncnc2c1ncn2[C@@H]1O[C@H](COP(=O)(O)OP(=O)(O)OP(=O)(O)O)[C@@H](O)[C@H]1O)C(=O)CCCCNC(=O)OCc1ccccc1
[1]
  Km: 270 µM
[2]
  Vmax: 75%
[3]
  Vmax: 45% and 35% and 23%
[4]
  Km: 100 µM
[5]
  Km: 320 µM
[6]
  Km: 180 µM

## O=C(CI)NCCCCCCCCNc1ncnc2c1ncn2[C@@H]1O[C@H](COP(=O)(O)OP(=O)(O)OP(=O)(O)O)[C@@H](O)[C@H]1O
[7]
  inhibition: 19%
[8]
  Relative velocity: 2.81
[9]
  Relative affinity: 0.011
[10]
  inhibition: 47%
[11]
  inhibition: 30%
[12]
  Relative velocity: 1.79
[13]
  inhibition: 41%
[14]
  inhibition: 35%
[15]
  Relative velocity: 1.26
[16]
  Inactivation: > 90%
[17]
  Relative velocity: 1.82
[18]
  inhibition: 0%

## CN(CCCCN(C)c1ncnc2c1ncn2[C@@H]1O[C@H](COP(=O)(O)OP(=O)(O)OP(=O)(O)O)[C@@H](O)[C@H]1O)C(=O)CCCCCNC(=O)CI
[7]
  inhibition: 11%
[19]
  Relative affinity: 0.56
[10]
  inhibition: 0%
[20]
  Relative inactivation: > 80
[13]
  inhibition: 0%
[14]
  inhibition: 0%
[21]
  Velocity: > 13%
[18]
  inhibition: 53%
